ChEMBL document CHEMBL1156332, “Polysubstituted pyrazoles, part 6. Synthesis of some 1-(4-chlorophenyl)-4-hydroxy-1H-pyrazol-3-carbonyl derivatives linked to nitrogenous heterocyclic ring systems as potential antitumor agents” (2010)

Legend:
Format in all cases: functional
CCRF-CEM = experiment: Growth inhibition of human CCRF-CEM cells after 48 hrs by sulforhodamine B assay
Outline: (§1)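 NCI 60-line panel, five concentrations (0.01–100 µM) from DMSO stock diluted in medium with gentamicin. Cells were plated 24 h before dosing, with time-zero plates fixed at drug addition, then exposed 48 h at 37 °C, 5% CO₂. Adherent cells were fixed with cold TCA (10% final) and suspension cells with 16% TCA. Staining used 0.4% SRB, solubilised in 10 mM Tris and read at 515 nm. GI₅₀ was taken from log concentration–% growth curves.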

HL-60(TB) = experiment: Growth inhibition of human HL-60(TB) cells after 48 hrs by sulforhodamine B assay; settings: HL-60, 48 h
Outline: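 NCI 60-cell panel. Cells were preincubated 24 h at 37 °C in 5% CO2, then time-zero plates were TCA-fixed. Drugs were dissolved in DMSO and given at five concentrations (10-fold or half-log dilutions) for 48 h. Suspension cells were fixed with TCA (16% final), stained with 0.4% SRB and read at 515 nm. GI50 is the concentration giving 50% decrease in net growth, taken from log concentration–growth curves.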

K562 = experiment: Growth inhibition of human K562 cells after 48 hrs by sulforhodamine B assay; settings: K562, 48 h; outline: as §1
RPMI-8226 = experiment: Growth inhibition of human RPMI8226 cells after 48 hrs by sulforhodamine B assay; settings: RPMI-8226, 48 h; outline: as §1
A549 = experiment: Growth inhibition of human A549 cells after 48 hrs by sulforhodamine B assay; settings: A549, 48 h; outline: as §1
HOP-62 = experiment: Growth inhibition of human HOP62 cells after 48 hrs by sulforhodamine B assay; settings: HOP-62, 48 h; outline: as §1
NCI-H460 = experiment: Growth inhibition of human NCI-H460 cells after 48 hrs by sulforhodamine B assay; settings: NCI-H460, 48 h; outline: as §1
NCI-H522 = experiment: Growth inhibition of human NCI-H522 cells after 48 hrs by sulforhodamine B assay; settings: NCI-H522, 48 h; outline: as §1
COLO 205 = experiment: Growth inhibition of human COLO205 cells after 48 hrs by sulforhodamine B assay; settings: COLO 205, 48 h; outline: as §1
HCC 2998 = experiment: Growth inhibition of human HCC2998 cells after 48 hrs by sulforhodamine B assay; settings: HCC 2998, 48 h; outline: as §1
HCT-15 = experiment: Growth inhibition of human HCT15 cells after 48 hrs by sulforhodamine B assay; settings: HCT-15, 48 h; outline: as §1
HT-29 = experiment: Growth inhibition of human HT-29 cells after 48 hrs by sulforhodamine B assay; settings: HT-29, 48 h; outline: as §1
KM12 = experiment: Growth inhibition of human KM12 cells after 48 hrs by sulforhodamine B assay; settings: KM12, 48 h; outline: as §1
SF-268 = experiment: Growth inhibition of human SF268 cells after 48 hrs by sulforhodamine B assay; settings: SF-268, 48 h; outline: as §1
SNB-75 = experiment: Growth inhibition of human SNB75 cells after 48 hrs by sulforhodamine B assay; settings: SNB-75, 48 h
Outline: (§2)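 Adherent lines plated and held 24 h at 37 °C, 5% CO2, 100% humidity; time-zero plates TCA-fixed at drug addition. Drugs from DMSO stocks were made into five concentrations by 10-fold or half-log serial dilution and applied for 48 h continuous exposure. Cells were fixed with cold TCA (10% final) for 60 min at 4 °C, then stained with 0.4% SRB in 1% acetic acid for 10 min. Dye was solubilized in 10 mM Tris base and read at 515 nm. GI50 was taken from log concentration–growth curves.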

LOX IMVI = experiment: Growth inhibition of human LOXIMVI cells after 48 hrs by sulforhodamine B assay; outline: as §1
M14 = experiment: Growth inhibition of human M14 cells after 48 hrs by sulforhodamine B assay; settings: M14, 48 h; outline: as §1
SK-MEL-28 = experiment: Growth inhibition of human SK-MEL-28 cells after 48 hrs by sulforhodamine B assay; settings: SK-MEL-28, 48 h; outline: as §2
SK-MEL-5 = experiment: Growth inhibition of human SK-MEL-5 cells after 48 hrs by sulforhodamine B assay; settings: SK-MEL-5, 48 h; outline: as §2
UACC-62 = experiment: Growth inhibition of human UACC62 cells after 48 hrs by sulforhodamine B assay; settings: UACC-62, 48 h; outline: as §2
IGROV-1 = experiment: Growth inhibition of human IGROV1 cells after 48 hrs by sulforhodamine B assay; settings: IGROV-1, 48 h; outline: as §1
OVCAR-3 = experiment: Growth inhibition of human OVCAR-3 cells after 48 hrs by sulforhodamine B assay; settings: OVCAR-3, 48 h; outline: as §1
OVCAR-8 = experiment: Growth inhibition of human OVCAR8 cells after 48 hrs by sulforhodamine B assay; settings: OVCAR-8, 48 h; outline: as §1
SK-OV-3 = experiment: Growth inhibition of human SKOV3 cells after 48 hrs by sulforhodamine B assay; settings: SK-OV-3, 48 h; outline: as §2
A498 = experiment: Growth inhibition of human A498 cells after 48 hrs by sulforhodamine B assay; settings: A498, 48 h; outline: as §1
CAKI-1 = experiment: Growth inhibition of human Caki1 cells after 48 hrs by sulforhodamine B assay; settings: CAKI-1, 48 h; outline: as §1
RXF 393 = experiment: Growth inhibition of human […] cells after 48 hrs by sulforhodamine B assay; settings: RXF 393, 48 h; outline: as §1
SN12C = experiment: Growth inhibition of human SN12C cells after 48 hrs by sulforhodamine B assay; outline: as §2
TK-10 = experiment: Growth inhibition of human TK10 cells after 48 hrs by sulforhodamine B assay; settings: TK-10, 48 h; outline: as §2
MCF7 = experiment: Growth inhibition of human MCF7 cells after 48 hrs by sulforhodamine B assay; settings: MCF7, 48 h; outline: as §1
[1] = Growth inhibition of human Hs 578T cells after 48 hrs by sulforhodamine B assay; outline: as §1
BT-549 = experiment: Growth inhibition of human BT549 cells after 48 hrs by sulforhodamine B assay; settings: BT-549, 48 h; outline: as §1
MDA-MB-468 = experiment: Growth inhibition of human MDA-MB-468 cells after 48 hrs by sulforhodamine B assay; settings: MDA-MB-468, 48 h; outline: as §1
[2] = Cytotoxicity against human leukemia cells after 48 hrs by sulforhodamine B assay; settings: Leukemia cell
Outline: (§3)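 NCI five-dose screen: about 60 human tumour lines grouped into nine subpanels were plated and incubated 24 h before dosing. Compounds went in as DMSO stock and were diluted in medium to five final concentrations (0.01–100 µM). Exposure was 48 h continuous at 37 °C, 5% CO₂, followed by TCA fixation and SRB staining read at 515 nm. Per-line GI₅₀, TGI and LC₅₀ came from log concentration–% growth curves, averaged per subpanel as MG-MID.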

[3] = Cytotoxicity against human CNS cancer cells after 48 hrs by sulforhodamine B assay; settings: Cancer cell lines; outline: as §3
[4] = Cytotoxicity against human ovarian cancer cells after 48 hrs by sulforhodamine B assay; settings: Cancer cell lines; outline: as §3
[5] = Cytotoxicity against human renal cancer cells after 48 hrs by sulforhodamine B assay; settings: Cancer cell lines; outline: as §3
[6] = Cytotoxicity against human prostate cancer cells after 48 hrs by sulforhodamine B assay; settings: Cancer cell lines; outline: as §3

With `O=C1CC(=O)N(C(=O)c2nn(-c3ccc(Cl)cc3)cc2O)N1` the GI50 (CCRF-CEM) was 420 nM, the GI50 (HL-60(TB)) was 770 nM and the GI50 (K562) was 290 nM. The GI50 (RPMI-8226) was 380 nM, the GI50 (A549) was 360 nM and the GI50 (HOP-62) was 510 nM. The GI50 (NCI-H460) was 310 nM, the GI50 (NCI-H522) was 300 nM and the GI50 (COLO 205) was 940 nM. For the same compound, the GI50 (HCC 2998) was 4740 nM, the GI50 (HCT-15) was 490 nM and the GI50 (HT-29) was 580 nM. It also gave a GI50 (KM12) of 1160 nM, a GI50 (SF-268) of 510 nM and a GI50 (SNB-75) of 240 nM. It also gave a GI50 (LOX IMVI) of 1370 nM, a GI50 (M14) of 710 nM and a GI50 (SK-MEL-28) of 5260 nM. It also gave a GI50 (SK-MEL-5) of 1920 nM, a GI50 (UACC-62) of 390 nM and a GI50 (IGROV-1) of 380 nM. The GI50 (OVCAR-3) was 930 nM, the GI50 (OVCAR-8) was 640 nM and the GI50 (SK-OV-3) was 1920 nM. For the same compound, the GI50 (A498) was 110 nM, the GI50 (CAKI-1) was 650 nM and the GI50 (RXF 393) was 310 nM. For the same compound, the GI50 (SN12C) was 500 nM, the GI50 (TK-10) was 350 nM and the GI50 (MCF7) was 1560 nM. The GI50 [1] was 190 nM, the GI50 (BT-549) was 370 nM and the GI50 (MDA-MB-468) was 720 nM. For the same compound, the GI50 [2] was 420 nM, the TGI [2] was 10800 nM and the GI50 [3] was 330 nM. It also gave a TGI [3] of 87900 nM, a GI50 [4] of 1080 nM and a TGI [4] of 84000 nM. The GI50 [5] was 850 nM, the TGI [5] was 71800 nM and the GI50 [6] was 670 nM.

Compound `N#Cc1cnn(C(=O)c2nn(-c3ccc(Cl)cc3)cc2O)c1N` has a GI50 (CCRF-CEM) of 280 nM, a GI50 (HL-60(TB)) of 330 nM and a GI50 (K562) of 250 nM. It also gave a GI50 (RPMI-8226) of 210 nM, a GI50 (A549) of 200 nM and a GI50 (HOP-62) of 340 nM. For the same compound, the GI50 (NCI-H460) was 190 nM, the GI50 (NCI-H522) was 210 nM and the GI50 (COLO 205) was 910 nM. It also gave a GI50 (HCC 2998) of 650 nM, a GI50 (HCT-15) of 340 nM and a GI50 (HT-29) of 1190 nM. It also gave a GI50 (KM12) of 380 nM, a GI50 (SF-268) of 460 nM and a GI50 (SNB-75) of 250 nM. It also gave a GI50 (LOX IMVI) of 440 nM, a GI50 (M14) of 480 nM and a GI50 (SK-MEL-28) of 630 nM. The GI50 (SK-MEL-5) was 480 nM, the GI50 (UACC-62) was 300 nM and the GI50 (IGROV-1) was 360 nM. It also gave a GI50 (OVCAR-3) of 550 nM, a GI50 (OVCAR-8) of 480 nM and a GI50 (SK-OV-3) of 520 nM. The GI50 (A498) was 170 nM, the GI50 (CAKI-1) was 280 nM and the GI50 (RXF 393) was 510 nM. The GI50 (SN12C) was 350 nM, the GI50 (TK-10) was 280 nM and the GI50 (MCF7) was 360 nM. It also gave a GI50 [1] of 190 nM, a GI50 (BT-549) of 290 nM and a GI50 (MDA-MB-468) of 950 nM. The GI50 [2] was 270 nM, the LC50 (concentration killing 50% of cells) [2] was 44300 nM and the TGI [2] was 3230 nM. The GI50 [3] was 320 nM, the LC50 [3] was 74700 nM and the TGI [3] was 23100 nM. It also gave a GI50 [4] of 500 nM, an LC50 (50% lethal concentration) [4] of 88500 nM and a TGI [4] of 19600 nM. It also gave a GI50 [5] of 360 nM, an LC50 [5] of 75000 nM and a TGI [5] of 8990 nM. It also gave a GI50 [6] of 450 nM and a TGI [6] of 13400 nM.
